Laboratory results from ChEMBL document CHEMBL3632529, “1,2,3-Triazole pharmacophore-based benzofused nitrogen/sulfur heterocycles with potential anti-Moraxella catarrhalis activity” (2015).
≈ marks a conversion by molar mass, not a printed value.

Assays:
Format in all cases: functional
[1] = test system: Escherichia coli; test: Antibacterial activity against Escherichia coli ATCC 25922 after overnight incubation by broth microdilution method
Procedure, shortened: (§1)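 MIC per CLSI standard broth microdilution, with azithromycin as the reference antibiotic. Compounds were tested as double dilutions. Inocula were made by direct colony suspension at 5 × 10⁴ cfu/well. MIC was read visually after overnight incubation at 37 °C in ambient air.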

[2] = test system: Staphylococcus aureus; test: Antibacterial activity against Staphylococcus aureus ATCC 29213 after overnight incubation by broth microdilution method
Procedure, shortened: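 Colonies were grown on Mueller Hinton agar and suspended directly to give 5 × 10⁴ cfu/well. MIC was by CLSI broth microdilution with double dilutions of compound and azithromycin as the reference. Read-out was visual after overnight incubation at 37 °C in ambient air.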

[3] = test system: Moraxella catarrhalis; test: Antibacterial activity against Moraxella catarrhalis ATCC 23246 after overnight incubation by broth microdilution method; procedure, shortened: as §1
[4] = test system: Streptococcus pneumoniae; test: Antibacterial activity against Streptococcus pneumoniae ATCC 49619 after overnight incubation by broth microdilution method
Procedure, shortened: (§2)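 Streptococci were grown on Mueller-Hinton agar with 5% sheep blood. CLSI broth microdilution MIC used double dilutions, with azithromycin as the reference. The test medium was modified by substituting 5% horse serum for lysed horse blood. Direct colony suspension inocula gave 5 × 10⁴ cfu/well. Growth was read visually after overnight incubation at 37 °C in ambient air.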

[5] = test system: Haemophilus influenzae; test: Antibacterial activity against Haemophilus influenzae ATCC 49247 after overnight incubation by broth microdilution method
Procedure, shortened: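 Bacteria were grown on Mueller Hinton chocolate agar. MIC was then determined by CLSI broth microdilution, with azithromycin as the reference and compounds as double dilutions. Inocula were prepared by direct colony suspension at 5 × 10⁴ cfu/well. Plates were read visually after overnight incubation at 37 °C in ambient air.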

[6] = test system: Streptococcus pyogenes; test: Antibacterial activity against Streptococcus pyogenes ATCC 700294 after overnight incubation by broth microdilution method; procedure, shortened: as §2

Compound | MIC [1] [µg/mL] | MIC [2] [µg/mL] | MIC [3] [µg/mL] | MIC [4] [µg/mL] | MIC [5] [µg/mL] | MIC [6] [µg/mL]
Clc1ccc(-n2cc(Cn3cnc4ccccc43)nn2)cc1 | > 128 | > 128 | 0.5 (≈ 1.61 µM) | > 128 | > 128 | > 128
FC(F)(F)c1ccc(-n2cc(Cn3cnc4ccccc43)nn2)cc1 | > 128 | > 128 | 16 (≈ 46.6 µM) | > 128 | > 128 | > 128
Cc1nc2ccccc2n1Cc1cn(-c2ccc(C(F)(F)F)cc2)nn1 | > 128 | > 128 | 64 (≈ 179 µM) | > 128 | > 128 | > 128
Fc1ccc(-n2cc(Cn3cnc4ccccc43)nn2)cc1 | > 128 | > 128 | 1 (≈ 3.41 µM) | > 128 | > 128 | > 128
Fc1ccccc1-n1cc(Cn2cnc3ccccc32)nn1 | > 128 | > 128 | 128 (≈ 436 µM) | > 128 | > 128 | > 128
Clc1cc(Cl)cc(-n2cc(Cn3cnc4ccccc43)nn2)c1 | > 128 | > 128 | 16 (≈ 46.5 µM) | > 128 | > 128 | > 128
Cc1ccc2nc(-c3ccc(NCc4cn(-c5ccc(F)cc5)nn4)cc3)sc2c1 | > 128 | > 128 | 128 (≈ 308 µM) | > 128 | > 128 | > 128
Cc1ccc2nc(-c3ccc(NCc4cn(-c5ccc(Cl)cc5)nn4)cc3)sc2c1 | > 128 | > 128 | 64 (≈ 148 µM) | > 128 | > 128 | > 128
Cc1ccc2nc(-c3ccc(NCc4cn(Cc5cc(=O)oc6cc(O)ccc56)nn4)cc3)sc2c1 | > 128 | > 128 |  | > 128 | > 128 | > 128
CC[C@H]1OC(=O)[C@H](C)[C@@H](O[C@H]2C[C@@](C)(OC)[C@@H](O)[C@H](C)O2)[C@H](C)[C@@H](O[C@@H]2O[C@H](C)C[C@H](N(C)C)[C@H]2O)[C@](C)(O)C[C@@H](C)CN(C)[C@H](C)[C@@H](O)[C@]1(C)O [AZITHROMYCIN] | 8 (≈ 10.7 µM) | 2 (≈ 2.67 µM) | 0.25 (≈ 0.334 µM) | 0.25 (≈ 0.334 µM) | 2 (≈ 2.67 µM) | 0.125 (≈ 0.167 µM)
